Assay results from different studies.
Lines come from different studies, so protocols differ. Values after ≈ are worked out from the molar mass of the structure shown.
Organism: Cryptococcus neoformans

CCCCC[C@H]1CN(c2cccc(OC(F)(F)F)c2)C(=O)CN1Cc1cncn1Cc1ccc(Br)cc1
MIC (microbial growth; broth dilution): 3 to 6 µM

Cc1ccccc1C(=O)NN=Cc1ccc(O)c(Br)c1
MIC (microbial growth; broth dilution): 1 µg/mL

CCCCCC[C@H]1C(=O)O[C@H](C)[C@H](NC(=O)c2cccc(NC=O)c2O)C(=O)O[C@@H](C)[C@@H]1OC(=O)CC(C)C
MIC80 (microbial growth): 2 µM (≈ 1.1 µg/mL)

CCCSc1ccc2nc(NC(=O)OC)[nH]c2c1
IC90 (microbial growth; broth dilution; 72 h; clinical isolate): 2.5 µM

CCCC[C@H]1CN(c2cccc(OC(F)(F)F)c2)C(=O)CN1Cc1cncn1Cc1ccc(C(F)(F)F)cc1
MIC (microbial growth; broth dilution): 3 to 6 µM

C[C@@H]1[C@H](O)[C@@H](C)/C=C/C=C/C=C/C=C/C=C/C=C/C=C/[C@H](O[C@@H]2O[C@H](C)[C@@H](O)[C@H](N)[C@@H]2O)C[C@@H]2O[C@](O)(C[C@@H](O)C[C@@H](O)[C@H](O)CC[C@@H](O)C[C@@H](O)CC(=O)O[C@H]1C)C[C@H](O)[C@H]2C(=O)O
IC50 (microbial growth; ATCC90113): 0.45 µg/mL (≈ 0.487 µM)

C[C@@H]1[C@H](O)[C@@H](C)/C=C/C=C/C=C/C=C/C=C/C=C/C=C/[C@H](O[C@@H]2O[C@H](C)[C@@H](O)[C@H](N)[C@@H]2O)C[C@@H]2O[C@](O)(C[C@@H](O)C[C@@H](O)[C@H](O)CC[C@@H](O)C[C@@H](O)CC(=O)O[C@H]1C)C[C@H](O)[C@H]2C(=O)O
MIC (microbial growth; broth dilution): 0.6 µg/mL

CCCC[C@H]1CN(c2cccc(OC(F)(F)F)c2)C(=O)CN1Cc1cncn1Cc1ccc(Cl)cc1
MIC (microbial growth; broth dilution): 3 to 6 µM

Cc1c(O)c(=O)ccn1C
MIC (microbial growth; broth dilution; 48 h): > 100 µM

O=C(NN=Cc1ccc(O)c(Br)c1)c1cccc(Br)c1
MFC (microbial killing): 1.2 µg/mL (≈ 3.01 µM)

Cl.O[C@]12C=C(c3nccc4c3[nH]c3ccccc34)[C@@H]3CCN(CCCC/C=C\CC1)C[C@@]31C[C@@H]3/C=C\CCCCN3[C@H]12
IC50 (microbial growth; ATCC90113): 1.04 µg/mL
